Results: ChEMBL document CHEMBL1125495, “Inhibitors of human renin with C-termini derived from amides and esters of alpha-mercaptoalkanoic acids” (J Med Chem, 1992)
pIC50: −log10 of the molar value. One block for each compound: values may come before it.

How the values were obtained:
[1] = molecular target: T1, Renin (Homo sapiens, UniProt P00797); assay: Inhibition of human plasma renin; assay type: cell-free
T1 sequence (P00797 whole entry): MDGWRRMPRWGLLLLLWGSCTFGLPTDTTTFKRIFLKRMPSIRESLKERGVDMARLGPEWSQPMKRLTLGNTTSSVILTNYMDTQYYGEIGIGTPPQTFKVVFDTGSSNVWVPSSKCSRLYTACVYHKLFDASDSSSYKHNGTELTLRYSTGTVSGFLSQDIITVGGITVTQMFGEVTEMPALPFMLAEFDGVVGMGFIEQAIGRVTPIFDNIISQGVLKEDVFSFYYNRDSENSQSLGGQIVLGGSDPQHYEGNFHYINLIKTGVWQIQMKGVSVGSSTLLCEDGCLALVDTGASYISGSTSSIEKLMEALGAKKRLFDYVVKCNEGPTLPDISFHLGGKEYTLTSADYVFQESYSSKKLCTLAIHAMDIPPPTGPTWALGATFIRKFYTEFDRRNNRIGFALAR

[2] = system: Rhesus monkey; assay: In vivo effect on mean arterial pressure(peak deltaMAP) in sodium deficient rhesus monkeys after iv administration (dose 0.1 mg/kg).; assay type: functional, Cercopithecidae, Artery
Method in brief: (§1)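 Conscious male and female rhesus monkeys (N = 2) with chronic arterial access ports for direct MAP and heart-rate monitoring, and venous catheters for dosing. Animals were kept on a low-sodium diet, given furosemide the evening before, and fasted 18 h before and during the study. Compound was given iv in 0.05% acetic acid/5% dextrose/H2O, 20 min after a vehicle control dose. Peak changes were averaged, and the hypotensive half-life was read from time plots.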

[3] = system: Rhesus monkey; assay: Half life of hypotensive effect in sodium deficient rhesus monkeys after iv administration (dose 0.1 mg/kg).; assay type: functional, organism-based; set-up: dose 0.1 mg/kg; conditions: Cercopithecidae; method in brief: as §1
[4] = system: Rhesus monkey; assay: In vivo effect on heart rate(peak deltaHR) in sodium deficient rhesus monkeys after iv administration (dose 0.1 mg/kg).; assay type: functional, Cercopithecidae; method in brief: as §1
[5] = molecular target: T2, Renin (Homo sapiens) (UniProt P00797); assay: In vivo inhibition of plasma renin activity in sodium deficient rhesus monkeys after iv administration (dose 0.1 mg/kg, determined at peak deltaMAP).; assay type: functional, organism-based; set-up: dose 0.1 mg/kg; conditions: Cercopithecidae, target entry is the homologue from another species, at 0.1 mg/kg
T2 sequence (whole entry): T1 sequence (P00797 whole entry)
Method in brief: (§2)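 Sodium-deficient rhesus monkeys (N = 2) were kept on a low-sodium diet, given furosemide the evening before, and fasted 18 h. Compound was given iv through a venous catheter in 0.05% acetic acid/5% dextrose/H2O, 20 min after vehicle. Blood was drawn periodically via an arterial access port for plasma renin activity. Percent inhibition was taken at peak ΔMAP.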

[6] = system: Rhesus monkey; assay: In vivo effect on heart rate(peak deltaHR) in sodium deficient rhesus monkeys after iv administration (dose 0.063 mg/kg).; assay type: functional, Cercopithecidae; method in brief: as §1
[7] = system: Rhesus monkey; assay: In vivo effect on mean arterial pressure(peak deltaMAP) in sodium deficient rhesus monkeys after iv administration (dose 0.063 mg/kg).; assay type: functional, Cercopithecidae, Artery; method in brief: as §1
[8] = molecular target: T2, Renin (Homo sapiens); assay: In vivo inhibition of plasma renin activity in sodium deficient rhesus monkeys after iv administration (dose 0.063 mg/kg, determined at peak deltaMAP).; assay type: functional, organism-based; set-up: dose 0.063 mg/kg; conditions: Cercopithecidae, target entry is the homologue from another species, at 0.063 mg/kg; method in brief: as §2
[9] = system: Rhesus monkey; assay: Half life of hypotensive effect in sodium deficient rhesus monkeys after iv administration (dose 0.063 mg/kg).; assay type: functional, organism-based; set-up: dose 0.063 mg/kg; conditions: Cercopithecidae; method in brief: as §1
[10] = system: Rhesus monkey; assay: In vivo effect on heart rate(peak deltaHR) in sodium deficient rhesus monkeys after iv administration (dose 0.99 mg/kg).; assay type: functional, Cercopithecidae; method in brief: as §1
[11] = system: Rhesus monkey; assay: In vivo effect on mean arterial pressure(peak deltaMAP) in sodium deficient rhesus monkeys after iv administration (dose 0.99 mg/kg).; assay type: functional, Cercopithecidae, Artery; method in brief: as §1
[12] = molecular target: T2, Renin (Homo sapiens); conditions: Cercopithecidae; at 0.99 mg/kg
[13] = system: Rhesus monkey; assay: Half life of hypotensive effect in sodium deficient rhesus monkeys after iv administration (dose 0.99 mg/kg).; assay type: functional, organism-based; set-up: dose 0.99 mg/kg; conditions: Cercopithecidae; method in brief: as §1
[14] = system: Rhesus monkey; assay: In vivo effect on mean arterial pressure(peak deltaMAP) in sodium deficient rhesus monkeys after iv administration (dose 0.63 mg/kg).; assay type: functional, Cercopithecidae, Artery; method in brief: as §1
[15] = molecular target: T2, Renin (Homo sapiens); assay: In vivo inhibition of plasma renin activity in sodium deficient rhesus monkeys after iv administration (dose 0.63 mg/kg, determined at peak deltaMAP).; assay type: functional, organism-based; set-up: dose 0.63 mg/kg; conditions: Cercopithecidae; target entry is the homologue from another species; at 0.63 mg/kg; method in brief: as §2
[16] = system: Rhesus monkey; assay: Half life of hypotensive effect in sodium deficient rhesus monkeys after iv administration (dose 0.63 mg/kg).; assay type: functional, organism-based; set-up: dose 0.63 mg/kg; conditions: Cercopithecidae; method in brief: as §1
[17] = system: Rhesus monkey; assay: In vivo effect on heart rate(peak deltaHR) in sodium deficient rhesus monkeys after iv administration (dose 0.63 mg/kg).; assay type: functional, Cercopithecidae; method in brief: as §1

Compound: CC(C)(C)OC(=O)N[C@@H](Cc1ccccc1)C(=O)N[C@@H](Cc1cnc[nH]1)C(=O)N[C@@H](CC1CCCCC1)[C@@H](O)CSCC(=O)NCCN1CCOCC1
pIC50 [1]: 7.40

Compound: CC(C)(C)OC(=O)N[C@@H](Cc1ccccc1)C(=O)N[C@@H](Cc1c[nH]cn1)C(=O)N[C@@H](CC1CCCCC1)[C@@H](O)CS(=O)(=O)CC(=O)NCCN1CCOCC1
Peak deltaMAP [2]: -15 mmHg | T1/2 [3]: < 10 min | Peak deltaHR [4]: -18 beats min-1 | inhibition [5]: 88%

Compound: CC(C)(C)OC(=O)N[C@@H](Cc1ccccc1)C(=O)N[C@@H](Cc1cnc[nH]1)C(=O)N[C@@H](CC1CCCCC1)[C@@H](O)C[S+]([O-])CC(=O)NCCN1CCOCC1 (some centres not stated)
pIC50 [1]: 7.72

Compound: CC(C)(C)OC(=O)N[C@@H](Cc1ccccc1)C(=O)N[C@@H](Cc1c[nH]cn1)C(=O)N[C@@H](CC1CCCCC1)[C@@H](O)CSCC(=O)NCc1ccncc1
Peak deltaHR [10]: -26 beats min-1 | Peak deltaMAP [11]: -16 mmHg | inhibition [12]: 88% | T1/2 [13]: < 10 min

Compound: CCOC(=O)CSC[C@H](O)[C@H](CC1CCCCC1)NC(=O)[C@H](Cc1c[nH]cn1)NC(=O)[C@H](Cc1ccccc1)NC(=O)OC(C)(C)C
Peak deltaMAP [14]: -15 mmHg | inhibition [15]: 87% | T1/2 [16]: < 10 min | Peak deltaHR [17]: -23 beats min-1

The next lines start with results.

pIC50 [1]: 7.06
Compound: CC(C)CC(C(=O)NCCN1CCOCC1)[S+]([O-])C[C@H](O)[C@H](CC1CCCCC1)NC(=O)[C@H](Cc1cnc[nH]1)NC(=O)[C@H](Cc1ccccc1)NC(=O)OC(C)(C)C (some centres not stated)

pIC50 [1]: 8.14 | inhibition [8]: 94%
Compound: CC(C)(C)S(=O)(=O)[C@@H](Cc1ccccc1)C(=O)N[C@@H](Cc1c[nH]cn1)C(=O)N[C@@H](CC1CCCCC1)[C@@H](O)CS(=O)(=O)CC(=O)NCCN1CCOCC1
Peak deltaHR [6]: -13 beats min-1 | Peak deltaMAP [7]: -20.5 mmHg | T1/2 [9]: < 10 min

pIC50 [1]: 7.47
Compound: CC(C)(C)OC(=O)N[C@@H](Cc1ccccc1)C(=O)N[C@@H](Cc1c[nH]cn1)C(=O)N[C@@H](CC1CCCCC1)[C@@H](O)CS(=O)(=O)CC(=O)NC1CCN(Cc2ccccc2)CC1

pIC50 [1]: 7.04
Compound: CC(C)(C)OC(=O)N[C@@H](Cc1ccccc1)C(=O)N[C@@H](Cc1cnc[nH]1)C(=O)N[C@@H](CC1CCCCC1)[C@@H](O)CSCC(=O)NCc1ccncc1
